Only some compounds are listed: those with a hit (about 4.1% of all), similar ones and a draw of the others.
MEKK3 PB1 HTS: modulators (inhibitors or enhancers) of MEK5 binding to human MEKK3 PB1 domain; binding response (% of control), % at 10 µM; AID 1529; bead-based flow cytometry, Alexa488-MEK5 binding to MEKK3; actives lie on both sides; 0 = blocked by unlabeled MEK5, 100 = vehicle; Q99759; hit rate 1.4% among 290,000;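 active = binding response more than 3 SD above or below the average of its plate-row segment, actives on both sides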;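 also: Alexa488 bead fluorescence after subtracting the streptavidin-only scavenger bead signal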
Target sequence (Q99759 whole entry, looked up, the tested form may be a part): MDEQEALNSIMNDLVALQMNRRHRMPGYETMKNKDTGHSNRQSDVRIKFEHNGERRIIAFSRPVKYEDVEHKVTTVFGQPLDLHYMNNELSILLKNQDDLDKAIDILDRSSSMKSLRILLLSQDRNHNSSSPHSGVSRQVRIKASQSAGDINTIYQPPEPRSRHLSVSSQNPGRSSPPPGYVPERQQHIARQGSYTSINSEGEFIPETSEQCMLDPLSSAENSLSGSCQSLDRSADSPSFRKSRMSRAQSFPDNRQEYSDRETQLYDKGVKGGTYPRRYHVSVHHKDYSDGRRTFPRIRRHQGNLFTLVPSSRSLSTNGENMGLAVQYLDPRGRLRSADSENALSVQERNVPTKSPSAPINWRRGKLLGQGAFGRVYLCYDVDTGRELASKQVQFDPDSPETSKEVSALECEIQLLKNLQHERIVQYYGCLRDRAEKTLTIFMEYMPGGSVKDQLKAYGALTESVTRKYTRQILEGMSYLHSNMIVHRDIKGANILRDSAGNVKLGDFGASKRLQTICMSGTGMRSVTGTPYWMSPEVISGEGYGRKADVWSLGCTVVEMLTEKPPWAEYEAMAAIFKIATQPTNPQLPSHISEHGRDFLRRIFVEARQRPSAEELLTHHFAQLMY
MEKK2 mut-MEK5: signal of MEK5 binding to mutant human MEKK2 PB1 domain. percent response, % at 10 µM. bead flow cytometry, Alexa488-MEK5 binding to MEKK2 mutant. AID 1530. hit rate 0.35% among 290,000; in the data active = percent response above about 24%, passing the limit was not always enough
MEKK2wt PB1 HTS: raises or lowers MEK5 binding to wildtype human MEKK2 PB1 domain; Q9Y2U5; bead flow cytometry, Alexa488-MEK5 binding to MEKK2 WT; actives lie on both sides; binding response (% of control), % at 10 µM; hit rate 1.1% among 290,000; AID 1531; in the data active = binding response below about 67% or above about 130%
T cruzi repl: T. cruzi replication inhibition; T. cruzi beta-gal in NIH3T3, luminescence, 90 h; inhibition, % (test concentration not listed); hit rate 1.4% among 300,000; AID 1885;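 active = mean inhibition across valid replicates above about 55%, limit read from the data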;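 also: signal also drops with host cell toxicity which is not excluded here; higher percent means less beta-gal luminescence so fewer parasites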
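System: Mouse NIH/3T3 fibroblasts infected with β-gal-expressing T. cruzi Tulahuen C4 | Quantity: NIH/3T3 cells, 5,000 per well | Reagent: 5000 reporter trypomastigotes per well | Dosing: Compound pinned at 50 nL/well, DMSO | Schedule: 3 h host attachment, then at least 90 h co-culture | Detection: GalScreen luminescence, 60 min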
FID counter: counter-screen for HCV NS3 helicase inhibitors: DNA intercalator displacement; DNA fluorescent intercalator displacement, fluorescence; inhibition, % at 7.9 µM; hit rate 0.17% among 290,000; AID 1845; in the data active = inhibition above about 37%;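 also: higher means more ethidium bromide displaced from hairpin DNA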
NS3 helicase inh: blocks Hepatitis C virus NS3 helicase unwinding; NS3 helicase DNA unwinding, Cy5 molecular beacon fluorescence; inhibition, % at 10.9 µM; hit rate 0.56% among 290,000; AID 1800;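 active = inhibition above the mean of all tested compounds plus 3 SD, set per campaign, cut at about 35% in these data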
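Assay system: hepatitis C virus NS3 helicase domain fragment enzyme. Also added: annealed dual-labelled DNA beacon duplex, ATP-started. Timing: 1 h reaction at 25 °C, ATP-initiated. Technique: Cy5 fluorescence at 0 and 60 min, beacon hairpin quenching. Evaluation: % inhibition of unwinding. Replication: one well per compound.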
MEKK2wt confirm: raises or lowers MEK5 binding to wildtype human MEKK2, retest; binding response (% of control), % at 10 µM; hit rate 2.4% among 5,900; bead flow cytometry, Alexa488-MEK5 binding to MEKK2 WT; actives lie on both sides; AID 1892; shares compounds with MEKK3 PB1 HTS; in the data active = binding response below about 16% or above about 210%; inactive = in between
MEKK2mut confirm: signal of MEK5 binding to mutant human MEKK2, retest. shares compounds with MEKK3 PB1 HTS. bead flow cytometry, Alexa488-MEK5 binding to MEKK2 mutant. percent response, % at 10 µM. hit rate 2% among 5,900. AID 1893; in the data active = percent response mostly above about 71%, no sharp cut-off; inactive = mostly below about 38%;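 also: higher means compound restores mutant binding toward wildtype level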
MEKK3 confirm: confirmation of inhibitors of MEK5 binding to human MEKK3; shares compounds with MEKK3 PB1 HTS; bead flow cytometry, Alexa488-MEK5 binding to MEKK3; stronger effect = lower value; binding response (% of control), % at 10 µM; hit rate 1.8% among 5,900;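 active = binding response below 72% of control, or above a set upper limit, though filed actives all read lower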
Large screens that a line does not name were inactive (follow-up assays come after a bar, where shown); [ ] = dose if it differs, or a comment.

C/C(=N\NC(=O)c1cc(C)nc2ccccc12)c1cccc(Cl)c1	none
Cc1ccc(Cl)cc1NC(C#N)c1ccccc1 (stereo not drawn)	MEKK3 PB1 HTS 129 | MEKK2wt confirm inactive | MEKK2mut confirm inactive | MEKK3 confirm inactive
O=C(CN1CCN(Cc2ccc3c(c2)OCO3)CC1)N1CCc2[nH]c3ccc(F)cc3c2C1	MEKK2 mut-MEK5 32.0 | MEKK2wt confirm inactive | MEKK2mut confirm inactive | MEKK3 confirm inactive
O=C(O)C1Cc2[nH]cnc2C(c2ccccc2O)N1 (stereo not drawn)	MEKK3 PB1 HTS 60[inhibitor] | MEKK2wt confirm inactive | MEKK2mut confirm inactive | MEKK3 confirm inactive
COc1ccc(C(=O)N2CCC3(CC2)NCCc2[nH]cnc23)cc1	none
CSc1cccc(NC(=O)CSc2ncccc2C(=O)Oc2cccc([N+](=O)[O-])c2)c1	none
CN1CCN(c2ccc(C(F)(F)F)cc2NC(=O)Nc2ccccc2)CC1	MEKK2wt PB1 HTS 150 | MEKK2wt confirm inactive | MEKK2mut confirm inactive | MEKK3 confirm inactive
CC1CCCCN1C(=O)COc1ccccc1F (stereo not drawn)	MEKK3 PB1 HTS 135.0 | MEKK2wt confirm inactive | MEKK2mut confirm inactive | MEKK3 confirm inactive
CCOC(=O)Cc1csc(NC(=O)c2ccc(OC)c(OC)c2)n1	MEKK3 PB1 HTS 1.0[inhibitor], MEKK2wt PB1 HTS 0.0[inhibitor] | MEKK2wt confirm inactive | MEKK2mut confirm inactive | MEKK3 confirm inactive
O=C(Nc1ncccc1O)c1ccc(S(=O)(=O)Nc2ccccc2)cc1	none (no result: MEKK3 PB1 HTS, MEKK2 mut-MEK5, MEKK2wt PB1 HTS, FID counter, NS3 helicase inh)
CCC(/C=C1\Sc2ccc(OC)cc2N1CCO)=C\c1sc2ccc(OC)cc2[n+]1CCO	MEKK3 PB1 HTS 36[inhibitor], MEKK2wt PB1 HTS 1.0[inhibitor] (no result: T cruzi repl) | MEKK2wt confirm 1.0[inhibitor] | MEKK2mut confirm inactive | MEKK3 confirm 39
COc1ccc(C2N(c3ccccc3)C(=S)N3CCCN23)cc1 (stereo not drawn)	MEKK3 PB1 HTS 139.0 | MEKK2wt confirm inactive | MEKK2mut confirm inactive | MEKK3 confirm inactive
Cc1ccc(NC(=O)CCn2c(=O)[nH]c3ccsc3c2=O)cc1	none
OC1(c2ccc(Br)cc2)CCN(Cc2cccc(Br)c2)CC1	MEKK2wt PB1 HTS 134.0 | MEKK2wt confirm inactive | MEKK2mut confirm inactive | MEKK3 confirm inactive
O=C(Cn1cc[n+](CC(=O)c2ccc(Cl)cc2Cl)c1)c1ccc(Cl)cc1Cl	MEKK2wt PB1 HTS 174 | MEKK2wt confirm inactive | MEKK2mut confirm inactive | MEKK3 confirm inactive
CCOC(=O)c1c(S(=O)(=O)NCc2ccc(C)o2)c(C)n(C)c1C	none
O=C(O)c1ccc(NC(=O)c2ccco2)c(NC(=O)c2ccco2)c1	none
Cn1c(=O)c([N+](=O)[O-])c(NCCc2ccccc2)c2ccccc21	MEKK3 PB1 HTS 129, T cruzi repl 59 | MEKK2wt confirm inactive | MEKK2mut confirm inactive | MEKK3 confirm inactive
CC1=C[C@@H](C)[C@@H](c2ccc(C(F)(F)F)cc2)OC1=O	none
O=[N+]([O-])c1nn(-c2ccc3c(c2)OCCO3)n(O)c1=Nc1ccccc1	none
O=C(CSc1nc2ccccc2c(=O)n1NC(=O)Cc1ccccc1)NCc1ccccc1Cl	none
Cc1cccc(-c2nc(CS(=O)CC(=O)NCCc3ccc(Cl)cc3)c(C)o2)c1 (stereo not drawn)	none
C#CCOCCOCCOCCNc1nc(N2CCN(C(=O)[C@H](CCC(=O)O)n3cc(C(N)Cc4ccc(O)cc4)nn3)CC2)nc(N2CCN(C(=O)[C@H](Cc3cc4ccccc4[nH]3)n3cc(C(N)[C@H](C)CC)nn3)CC2)n1 (stereo partly drawn)	MEKK2wt PB1 HTS 153 | MEKK2wt confirm inactive | MEKK2mut confirm inactive | MEKK3 confirm inactive
CCOC(=O)CSc1nc2sc3c(c2c(=O)n1-c1ccc(OCC)cc1)CCN(C)C3	none
O=C(CCCCn1c(=O)[nH]c2ccccc2c1=O)NC1CCN(Cc2ccccc2)CC1	none
